High-throughput results from PubChem BioAssay.
L major viab – inhibitors of Leishmania major promastigote growth. AID 1063. actives 9% (n = 200,000). Leishmania major promastigotes, resazurin fluorescence viability. inhibition, % at 10 µM; in the data active means inhibition above about 50%;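 further: promastigotes grown with compound for 44 hours at 28 °C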
Calpain2 inh – inhibitors of pig calpain II | purified calpain II, fluorogenic peptide substrate, 30 min | actives 0.37% (n = 220,000) | inhibition, % at 16 µM;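 active means inhibition above about 50%, limit read from the data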
Rad51 HR inh – Rad51 (human) homologous recombination inhibition; hRad51 DNA strand exchange, fluorescence dequenching; actives 0.085% (n = 200,000); Q06609; inhibition, % at 10 µM; AID 1385;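 active means inhibition above 40% at the single screening dose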;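 further: 0% = DMSO control wells and 100% = blanks with heterologous ssDNA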
Target sequence (Q06609 whole entry, looked up): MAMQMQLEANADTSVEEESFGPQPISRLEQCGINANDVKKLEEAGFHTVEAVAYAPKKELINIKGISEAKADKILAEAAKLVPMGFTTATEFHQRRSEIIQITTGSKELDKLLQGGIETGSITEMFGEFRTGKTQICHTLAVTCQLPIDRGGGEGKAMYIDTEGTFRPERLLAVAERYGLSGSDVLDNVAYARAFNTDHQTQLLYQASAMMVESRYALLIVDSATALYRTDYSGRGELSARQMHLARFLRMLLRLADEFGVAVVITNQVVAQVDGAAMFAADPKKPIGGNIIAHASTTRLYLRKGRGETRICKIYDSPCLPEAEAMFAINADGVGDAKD
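Assay system: Human Rad51 nucleoprotein filaments preassembled on unlabelled ssDNA | Reagent: Donor/quencher-labelled 47-bp dsDNA substrate | Doses: One concentration, 10 µM final | Times: 37 °C 15-min filament assembly, 30-min compound preincubation, 15-min exchange | Technique: Fluorescein emission 520 nm, excitation 485 nm | Benchmarks: Plate control and blank wells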
PMI act satM6P – increases human PMI activity with near-saturating mannose 6-phosphate | activation factor at 20 µM | actives 0.34% (n = 190,000) | coupled PMI enzyme assay, resazurin fluorescence, 20 min; stronger effect = higher value; 1 = untreated enzyme, 0 = substrate-free blank | P34949;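 active means activation factor of 2 or more at 20 µM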
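test system = human PMI in coupled enzyme assay | medium = HEPES-buffered pH 7.4 with magnesium and detergent | also added = 1.0 mM mannose-6-phosphate substrate with 0.22 mM NADP+ | compound = 20 µM single dose | times = 20 min incubation at room temperature | measured by = resorufin fluorescence (Ex 544/Em 590 nm) from resazurin via diaphorase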
WT yeast gro inh – growth inhibition of WT yeast, mitochondrial fusion screen; mitochondrial fusion phenotypic screen, WT strain; inhibition, % at 10 µM; AID 1362; actives 2.1% (n = 190,000); in the data active means inhibition above about 58%; tested in S. cerevisiae
PMI activator – activators of human phosphomannose isomerase. activation factor at 20 µM. actives 0.005% (n = 190,000). AID 1214. purified human PMI, coupled resazurin fluorescence, 20 min; stronger effect = higher value; 1 = vehicle control, 0 substrate-free wells. P34949;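 active means activation factor of 2 or more at 20 µM, relative to plate controls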
* = called active by the depositor; . = no result shown. A selection: hits, their analogues and other compounds. The true share with any hit is near 9.8%.

SMILES	L major viab	Calpain2 inh	Rad51 HR inh	PMI act satM6P	WT yeast gro inh	PMI activator
COc1ccc2c(C=O)cn(C)c2c1	-2	15	-8	1.1	-7	1.1
C/C(=N\NC(=O)Cn1nc(C)c([N+](=O)[O-])c1C)c1ccco1	.	-8	17	.	.	.
COCCn1c(C(=O)N2CCCC2)cc2c1C[C@H]1CN(C(=O)c3ccccc3)[C@@](Cc3ccc(F)cc3)(C(=O)OC)[C@@H]21	17	-53	9	0.9	-2	0.9
CC(NC(=O)c1ccc(Br)cc1)c1ccccc1 (stereo not drawn)	-2	-11	-2	1.1	42	1.1
COc1ccc(/C=C/C(=O)c2ccccc2O)cc1	3	24	1	0.9	35	0.9
Cc1noc(C)c1S(=O)(=O)N(CC(=O)N1CCCCCC1)c1ccc(C(C)C)cc1	63*	-6	-2	1.1	10	1
Cc1ccc2[nH]c(=S)cc(C)c2c1	-1	-218	-5	1.4	11	0.9
COCCNC(=O)c1cc(OC)c(OC)cc1[N+](=O)[O-]	-12	-25	8	1.1	7	1.1
COc1cc(CNCCNC(=O)c2nonc2N)ccc1OCc1ccc(Cl)nc1	35	18	18	1.1	-15	1
COC(=O)C(Cc1ccc(OC(=O)c2ccc(C(F)(F)F)cc2)cc1)N1Cc2ccccc2C1=O (stereo not drawn)	14	71*	-2	0.9	18	0.8
Cc1c(NC(=O)/C=C/c2ccc(S(=O)(=O)N3CCOCC3)cc2)c(=O)n(-c2ccccc2)n1C	-6	-22	-50	1	-9	1
Cc1nc([N+](=O)[O-])c(N2CCN(Cc3ccccc3)CC2)n1Cc1ccccc1	27	1	1	1	2	1
CCCCCNCc1ccc(OCc2ccc(Cl)nc2)c(OC)c1	100*	19	18	0.9	24	0.9
COc1cccc(OCC(O)CN2CCN(c3ccccc3)CC2)c1 (stereo not drawn)	.	18	18	.	.	.
COc1ccccc1NC(=O)Nc1ccccc1C(=O)NCCCN1CCOCC1	.	16	-6	.	.	.
CCOC(=O)C1=C(C)N(CC(C)C)C(=O)/C1=C\c1ccc(OCC(=O)Nc2ccccc2)cc1	81*	12	0	0.8	0	0.8
COc1ccc(N=C(NN)c2ccc3ccccc3n2)cc1	2	3	-20	2.3*	23	1.8
COc1cc(/C=N/NC(=O)c2cccc(S(=O)(=O)N3CCCCC3)c2)cc(Br)c1O	7	-129	6	0.8	8	0.9
COc1ccc(-c2cc(C(F)F)n3ncc(C(=O)N4CCN(C(=O)c5ccco5)CC4)c3n2)cc1	10	-346	8	0.9	6	0.9
O=C1CSC(c2cn(-c3ccccc3)nc2-c2ccccc2)N1Cc1ccco1 (stereo not drawn)	36	20	-4	1	45	1
COc1ccccc1N1CCN(C(=O)COc2cc(C)ccc2C)CC1	64*	15	-2	0.9	1	0.9
COc1ccc(-c2nc(SC(CC(=O)NCCN3CCOCC3)c3cccs3)n[nH]2)cc1 (stereo not drawn)	-4	-2	-4	1	-8	1
CCCC12CN3CCN(CC(C3)/C1=N\NC(=O)c1ccccc1N)C2	-4	-216	.	1	1	1
CC(C)OC(=O)c1c(-c2ccc(C(C)C)cc2)csc1NC(=O)C1CCCO1 (stereo not drawn)	24	-6	-3	0.9	70*	0.9
Cc1nc2ccccc2c(=O)n1NC(=O)C1CCCCC1	2	8	-3	0.9	-9	0.9
SMILES	L major viab	Calpain2 inh	Rad51 HR inh	PMI act satM6P	WT yeast gro inh	PMI activator
CN(C(=O)c1ccccc1C(=O)OCC(=O)NCc1ccccc1)C1CCCCC1	67*	6	3	1	1	1
Cc1ccc(C(C(=O)NCC2CCCO2)N(Cc2ccccc2)C(=O)c2ccc(-c3ccccc3)[nH]2)o1 (stereo not drawn)	53*	-32	.	1	69*	0.8
CC(=O)Nc1cccc(C(=O)N/N=C/c2ccc(F)cc2)c1	10	14	-3	1.1	6	1
O=C(C1CCCCC1)N(Cc1ccccc1)c1ccccn1	-4	-4	.	0.9	84*	0.9
CCCCCc1ccc(C(=O)CCCC)c(=S)[nH]1	14	-14	-3	1	66*	1
COc1ccccc1NS(=O)(=O)c1cc(NC(=O)CNC(=O)c2ccccc2)ccc1C	64*	4	9	0.9	-9	0.9
